According to article PMC3972754 (European biophysics journal : EBJ, 2013):
Structures can show the parent of a compound that is named as a salt. Where two headings read alike, the source gives them in different places.

Tests used:
[1] = biological target: T1, cPAH (phenylalanine hydroxylase from Chromobacterium violaceum) (Chromobacterium violaceum, UniProt P30967); assay: ITC; assay type: binding
T1 sequence (P30967 1-297): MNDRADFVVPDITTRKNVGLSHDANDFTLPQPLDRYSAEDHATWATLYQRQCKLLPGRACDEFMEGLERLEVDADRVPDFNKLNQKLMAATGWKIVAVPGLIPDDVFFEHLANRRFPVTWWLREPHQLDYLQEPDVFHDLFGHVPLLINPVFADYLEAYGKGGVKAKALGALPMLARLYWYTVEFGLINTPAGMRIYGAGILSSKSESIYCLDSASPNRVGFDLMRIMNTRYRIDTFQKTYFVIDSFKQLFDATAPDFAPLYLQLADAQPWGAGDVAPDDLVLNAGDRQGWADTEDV
In short: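 Untagged or GST-cleaved C. violaceum cPAH (WT or point mutants), dialysed overnight against 50 mM HEPES pH 7.4. Amino-acid ligand (1–10 mM) titrated into 50–100 µM protein over 18 × 2 µL injections. Buffer-only reference subtracted; one-site fit; duplicates. Anaerobic variant (argon, 25 °C): apo enzyme reconstituted with 0.5–1.0 mol ferrous ammonium sulfate per mol PAH, plus 200 µM pterin cofactor, equilibrated 15 min.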

[2] = biological target: T2, cPAH (phenylalanine hydroxylase from Chromobacterium violaceum) (Chromobacterium violaceum, UniProt P30967, Y155A); assay: biochemical
[3] = biological target: T3, cPAH (phenylalanine hydroxylase from Chromobacterium violaceum) (Chromobacterium violaceum, UniProt P30967, F258A); assay: biochemical
[4] = biological target: T4, cPAH (phenylalanine hydroxylase from Chromobacterium violaceum) (Chromobacterium violaceum, UniProt P30967, T254A); assay: biochemical
[5] = biological target: T5, cPAH (phenylalanine hydroxylase from Chromobacterium violaceum) (Chromobacterium violaceum, UniProt P30967, S203P); assay: biochemical
[6] = biological target: T1, cPAH (phenylalanine hydroxylase from Chromobacterium violaceum); assay: ITC, one-site model; assay type: binding
[7] = biological target: T1, cPAH (phenylalanine hydroxylase from Chromobacterium violaceum); assay: tyrosine formation at […] nm, initial rates; assay type: biochemical; conditions: 20 °C, 0.1 M Na-HEPES pH 7.4, O2 saturated, FeSO4, 350 µM DMPH4
[8] = biological target: T5, cPAH (phenylalanine hydroxylase from Chromobacterium violaceum); assay: biochemical; remark: listed apart in the source
[9] = biological target: T4, cPAH (phenylalanine hydroxylase from Chromobacterium violaceum); assay: biochemical; remark: listed apart in the source
[10] = biological target: T2, cPAH (phenylalanine hydroxylase from Chromobacterium violaceum); assay: biochemical; remark: listed apart in the source
[11] = biological target: T3, cPAH (phenylalanine hydroxylase from Chromobacterium violaceum); assay: biochemical; remark: listed apart in the source

Compound	Kd [1]	Kd [2]	Kd [3]	Kd [4]	Kd [5]	Kd [6]	Km [7]	Kd [8]	Kd [9]	Kd [10]	Kd [11]
C[C@H](O)[C@H](O)[C@H]1CNc2nc(N)[nH]c(=O)c2N1 [BH4, (6R)-5,6,7,8-tetrahydrobiopterin dihydrochloride]	23.5 ± 1.6 µM	16.2 ± 0.7 µM	29.3 ± 1.6 µM	43.6 ± 4.2 µM	35.2 ± 3.3 µM						
N[C@@H](Cc1ccccc1)C(=O)O [phenylalanine]						24 ± 1.1 µM	244 ± 40.8 µM	7 ± 0.3 µM	376 ± 10 µM	559 ± 30 µM	775 ± 44 µM
